Only some compounds are listed: those with a hit (about 4.8% of all), similar ones and a draw of the others.
CSC inhib – cancer stem cell viability inhibitors, primary screen, luminescence. cancer stem cell-like cells viability. inhibition, % at 7.5 µM. hit rate 1.1% among 300,000. AID 2717, 2010; in the data active means inhibition above about 75%; tested in HMLE shEcad cells
Mdm2 MdmX PPI – inhibitors of human Mdm2-MdmX association, primary screen, cell-based, luminescence, split luciferase, SaOS-2, uHTS; SaOS-2 split-luciferase Mdm2/MdmX complementation; inhibition, % at 8 µM; hit rate 3% among 330,000; AID 485346, 2010;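 active means inhibition of at least 50% at 8 µM in the primary screen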
Target sequence (O15151 whole entry, looked up): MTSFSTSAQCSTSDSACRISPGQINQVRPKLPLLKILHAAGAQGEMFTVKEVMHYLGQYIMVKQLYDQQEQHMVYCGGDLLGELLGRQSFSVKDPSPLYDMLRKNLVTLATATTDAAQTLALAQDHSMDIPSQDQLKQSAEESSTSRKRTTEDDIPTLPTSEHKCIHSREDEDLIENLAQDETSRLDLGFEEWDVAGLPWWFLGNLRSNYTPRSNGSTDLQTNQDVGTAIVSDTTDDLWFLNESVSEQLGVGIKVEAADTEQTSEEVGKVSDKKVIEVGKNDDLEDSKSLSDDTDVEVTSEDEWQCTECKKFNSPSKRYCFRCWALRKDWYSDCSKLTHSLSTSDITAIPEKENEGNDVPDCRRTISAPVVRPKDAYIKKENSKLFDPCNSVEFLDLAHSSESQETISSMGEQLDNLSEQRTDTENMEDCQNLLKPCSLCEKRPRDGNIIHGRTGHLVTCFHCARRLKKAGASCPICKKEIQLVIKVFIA
Target sequence (Q00987 whole entry, looked up): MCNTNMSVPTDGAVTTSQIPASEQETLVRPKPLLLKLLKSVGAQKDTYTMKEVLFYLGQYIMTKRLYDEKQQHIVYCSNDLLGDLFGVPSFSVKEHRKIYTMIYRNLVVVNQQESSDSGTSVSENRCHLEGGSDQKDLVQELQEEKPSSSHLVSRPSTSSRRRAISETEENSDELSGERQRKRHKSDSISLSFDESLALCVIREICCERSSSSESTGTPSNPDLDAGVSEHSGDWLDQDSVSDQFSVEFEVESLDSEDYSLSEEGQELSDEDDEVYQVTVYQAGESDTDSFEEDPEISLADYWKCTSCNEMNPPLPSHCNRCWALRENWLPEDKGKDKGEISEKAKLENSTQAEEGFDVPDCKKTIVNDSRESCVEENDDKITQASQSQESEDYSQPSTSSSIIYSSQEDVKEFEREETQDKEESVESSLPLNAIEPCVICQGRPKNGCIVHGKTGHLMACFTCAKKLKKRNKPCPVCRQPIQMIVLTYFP
CHOP UPR activ – activators of apoptotic CHOP UPR arm, primary screen, cell-based, CHO-CHOP luciferase reporter, luminescence, uHTS; hit rate 0.34% among 330,000; activation, % at 10 µM; UPR activation; percent of tunicamycin response over DMSO baseline;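 active means at 10 µM dose, activation of 40% or more, normalized to positive control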;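 further: 100% = tunicamycin at 10 µg/mL and 0% = DMSO alone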
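Material: CHO-CHOP cells, stable luciferase reporter of PERK-eIF2a-CHOP signalling; quantity: 500 reporter cells seeded per well; buffer or medium: F12 medium containing 10% fetal bovine serum; compound: one dose, 10 µM in 0.5% DMSO; incubation: 6 h compound treatment, 37 °C; measured by: Steady-Glo luciferase luminescence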
SKKanGAS inh – S. pyogenes SKKanGAS growth inhibitors in kanamycin, primary screen, streptokinase expression inhibitor project, SKKanGAS strain, BacTiter-Glo luminescence; AID 1662, 2009; hit rate 1.3% among 300,000; 6 h; inhibition, % at 7.5 µM;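 active means mean replicate score, as percent of positive control median, at least 50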;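 further: strain carries kanamycin resistance gene driven by streptokinase promoter and grows in 40 µg/ml kanamycin; loss of luminescence reflects streptokinase promoter inhibition or plain growth inhibition; 0% = median of DMSO wells and 100% = positive control at its reference dose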
XBP1 UPR activ – activators of adaptive XBP1 UPR arm, primary screen, cell-based, CHO-XBP1 luciferase reporter, luminescence, uHTS. IRE1-XBP1 UPR activation; percent of tunicamycin response, DMSO as zero. hit rate 0.33% among 330,000. activation, % at 20 µM;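 active means versus positive control, 20 µM dose yields 30% or more activation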;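 further: 100% = tunicamycin at 10 µg/mL and 0% = DMSO only wells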
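Material: CHO-XBP1 cells stably carrying IRE1-XBP1-driven luciferase reporter / Amount: 1000 cells per well / Compound: 20 µM, 1% DMSO / Times: 6 h treatment, 37 °C / Detection: luciferase luminescence / Measure: % activation of reporter signal versus tunicamycin and DMSO controls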
Beta cell apopt – inhibitors of cytokine-induced beta cell apoptosis, primary screen, luminescence; INS-1E cytokine-induced death, ATP luminescence, 48 h; percent of positive-control rescue, neutral wells zero; protection from apoptosis, % (test concentration not listed); hit rate 0.8% among 300,000;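 active means Every replicate reaches about 75%, or at least half do and their mean reaches it too, limit read from the data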;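 further: 0% = cytokine-treated negative control wells and 100% = positive control rescue; higher means more ATP so stronger rescue from cytokine killing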
Numbers without * were called inactive.

What do the screens show for `CCN1C(=O)C(CC(=O)Nc2ccc(F)cc2)N(CCCN2CCN(c3ccc(F)cc3)CC2)C1=S` (stereo not given)?
CSC inhib: 105*; Mdm2 MdmX PPI: 25; CHOP UPR activ: -2; SKKanGAS inh: 4; XBP1 UPR activ: -2; Beta cell apopt: -3

What do the screens show for `Cc1oc(CC(C)C)cc1C(=O)Nc1cccc2ccccc12`?
CSC inhib: 80*; Mdm2 MdmX PPI: 26; CHOP UPR activ: 0; SKKanGAS inh: 21; XBP1 UPR activ: -1; Beta cell apopt: -4

How did O=C(c1ccc(Br)o1)N1CCN(CCc2ccncc2)CC1 do in these assays?
CSC inhib: 30; Mdm2 MdmX PPI: 23; CHOP UPR activ: -2; SKKanGAS inh: -3; XBP1 UPR activ: -4; Beta cell apopt: 3

What do the screens show for `COCc1ccc(-c2c(-c3ccsc3)sc3ccccc23)cc1`?
CSC inhib: 14; Mdm2 MdmX PPI: 7; CHOP UPR activ: 0; XBP1 UPR activ: -1; Beta cell apopt: -2

How did CC1(C)OC(C(O)(c2ccccc2)c2ccccc2)[C@@H](C(O)(c2ccccc2)c2ccccc2)O1 (stereo not given in full) do in these assays?
CSC inhib: 108*; SKKanGAS inh: 51*; Beta cell apopt: 32

How did Cc1ccc(Cl)c(NC(=O)COC(=O)c2nn(C)c(=O)c3ccccc23)c1Cl do in these assays?
CSC inhib: -5; Mdm2 MdmX PPI: 5; CHOP UPR activ: -1; XBP1 UPR activ: -2; Beta cell apopt: 5

What do the screens show for `C/C(=N\Nc1cc(N2CCCCC2)nc(C)n1)c1ccc(Br)cc1`?
CSC inhib: 105*; Mdm2 MdmX PPI: 39; CHOP UPR activ: 10; SKKanGAS inh: 82*; XBP1 UPR activ: 3; Beta cell apopt: 60

What do the screens show for `CCCCCCn1c(=O)[nH]c2nc3cc(N)ccc3nc2c1=O`?
CSC inhib: 82*; SKKanGAS inh: 25; Beta cell apopt: -13

How did CCCC(c1nnnn1CC1CCCO1)N1CCN(c2cc(Cl)ccc2C)CC1 (stereo not given) do in these assays?
CSC inhib: 99*; Mdm2 MdmX PPI: 20; CHOP UPR activ: 0; SKKanGAS inh: -7; XBP1 UPR activ: -2; Beta cell apopt: 3

Results for O=C1c2[nH]nc(-c3ccccc3O)c2C(c2cccc(Cl)c2)N1Cc1ccco1 (stereo not given) ?
CSC inhib: 92*; Mdm2 MdmX PPI: 17; CHOP UPR activ: 4; SKKanGAS inh: 50*; XBP1 UPR activ: 0; Beta cell apopt: 8

Results for N=c1c(C(=O)NC2CCCCC2)cc2c(=O)n3ccccc3nc2n1Cc1cccnc1 ?
CSC inhib: 3; Mdm2 MdmX PPI: -4; CHOP UPR activ: 0; SKKanGAS inh: 3; XBP1 UPR activ: 1; Beta cell apopt: 11

What do the screens show for `CCCc1ccc(S(=O)(=O)N/N=C\c2ccc3c(c2)OCO3)cc1`?
CSC inhib: 44; Mdm2 MdmX PPI: 21; CHOP UPR activ: 1; SKKanGAS inh: 26; XBP1 UPR activ: -3; Beta cell apopt: -4

Results for CCCc1nc2ccccc2c(C(=O)OCC(=O)N2CCc3ccccc32)c1CC ?
CSC inhib: 83*; Mdm2 MdmX PPI: 10; CHOP UPR activ: 0; SKKanGAS inh: 23; XBP1 UPR activ: -1; Beta cell apopt: -9

How did C=CCc1cccc(CNc2nc3ccccc3n2CC)c1O do in these assays?
Mdm2 MdmX PPI: 14; CHOP UPR activ: -1; SKKanGAS inh: -1; XBP1 UPR activ: -4; Beta cell apopt: 12

Results for Cc1ccc(CNC(=S)Nc2ccc(NS(=O)(=O)c3ccc(C)cc3)cc2)cc1 ?
CSC inhib: 11; Mdm2 MdmX PPI: 43; CHOP UPR activ: 0; SKKanGAS inh: 56*; XBP1 UPR activ: -6; Beta cell apopt: 2

How did COC(=O)C1CCN(C(=O)c2cc(-c3ccc(Cl)s3)nc3ccccc23)CC1 do in these assays?
Mdm2 MdmX PPI: 40; CHOP UPR activ: 5; XBP1 UPR activ: 1; Beta cell apopt: 101*

Results for CCCCCCc1cc2cc(-c3nnc(-c4cc(OC)c(OC)c(OC)c4)o3)c(=O)oc2cc1O ?
CSC inhib: 77*; Mdm2 MdmX PPI: 10; CHOP UPR activ: 3; SKKanGAS inh: 36; XBP1 UPR activ: 5; Beta cell apopt: 5

How did O=C(Nc1nnc(-c2ccccc2Cl)o1)c1ccc(S(=O)(=O)N2CCCCCC2)cc1 do in these assays?
CSC inhib: 64; Mdm2 MdmX PPI: 37; CHOP UPR activ: 13; SKKanGAS inh: 107*; XBP1 UPR activ: 3

Results for Cc1ccc(/C=N/Nc2cc(C)nc(NCc3ccccc3)n2)cc1 ?
CSC inhib: 97*; Mdm2 MdmX PPI: 47; CHOP UPR activ: 4; SKKanGAS inh: 11; XBP1 UPR activ: -3; Beta cell apopt: 28

Results for Cc1onc(-c2ccccc2)c1C(=O)NC(=S)NNC(=O)c1ccc(O)cc1 ?
CSC inhib: 19; Mdm2 MdmX PPI: 0; CHOP UPR activ: 3; SKKanGAS inh: 106*; XBP1 UPR activ: -2; Beta cell apopt: 23

Results for COc1ccc(CN2CCN(C(=O)c3c(-c4ccccc4)noc3C)CC2)cc1F ?
Mdm2 MdmX PPI: 5; CHOP UPR activ: 0; XBP1 UPR activ: -1; Beta cell apopt: 1

How did CCc1ccc(OCc2n[nH]c(=S)n2C(C)CCCC(C)C)cc1 (stereo not given) do in these assays?
CSC inhib: 118*; Mdm2 MdmX PPI: 28; CHOP UPR activ: 0; SKKanGAS inh: 42; XBP1 UPR activ: -2; Beta cell apopt: 11

Results for CC(=O)C1=C(O)C(=O)N(c2ccccn2)C1c1ccc(C)cc1 (stereo not given) ?
CSC inhib: -3; Mdm2 MdmX PPI: 15; CHOP UPR activ: 0; SKKanGAS inh: 1; XBP1 UPR activ: -2; Beta cell apopt: -9

How did Cc1ccc(CNc2cnn(C34CC5CC(CC(C5)C3)C4)c(=O)c2Cl)cc1 do in these assays?
CSC inhib: 78*; Mdm2 MdmX PPI: 30; CHOP UPR activ: 0; SKKanGAS inh: 1; XBP1 UPR activ: 1; Beta cell apopt: 5

What do the screens show for `CCN(CC)S(=O)(=O)c1cc(NC(=O)c2cc([N+](=O)[O-])ccc2N2CCOCC2)ccc1C`?
CSC inhib: 8; Mdm2 MdmX PPI: 31; CHOP UPR activ: 0; SKKanGAS inh: 15; XBP1 UPR activ: -4
